Compound activity (PubChem BioAssay)
Dyrk1A ADPGlo – Dyrk1A (rat) kinase inhibition | Q63470 | ADP-Glo luminescence, NFATc1 peptide | inhibition, % at 12.5 µM | actives 0.43% (n = 310,000); in the data active = inhibition above about 50%;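 note: plate controls were vehicle with enzyme for no effect and no enzyme for full effect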
STK33 inh – inhibitors of human STK33 kinase | Q9BYT3 | purified STK33, MBP phosphorylation, ADP-Glo luminescence | inhibition, % at 10 µM | actives 0.073% (n = 320,000) | AID 2661;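 active = inhibition at or above 25%, using the most active replicate where run in duplicate; inactive = inhibition below 25%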
GSK3B inh – human GSK3beta kinase inhibition; actives 0.038% (n = 300,000); GST-GSK3beta kinase, ADP-Glo luminescence, 60 min; active compounds read low; activity score (negative = inhibition), % at 10 µM; P49841;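 active = more than half of replicate wells score below -50%, meaning over 50% inhibition versus plate controls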;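 note: 0% = median DMSO wells and -100% = median GW8510 positive control wells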
Target sequence (P49841 whole entry, looked up): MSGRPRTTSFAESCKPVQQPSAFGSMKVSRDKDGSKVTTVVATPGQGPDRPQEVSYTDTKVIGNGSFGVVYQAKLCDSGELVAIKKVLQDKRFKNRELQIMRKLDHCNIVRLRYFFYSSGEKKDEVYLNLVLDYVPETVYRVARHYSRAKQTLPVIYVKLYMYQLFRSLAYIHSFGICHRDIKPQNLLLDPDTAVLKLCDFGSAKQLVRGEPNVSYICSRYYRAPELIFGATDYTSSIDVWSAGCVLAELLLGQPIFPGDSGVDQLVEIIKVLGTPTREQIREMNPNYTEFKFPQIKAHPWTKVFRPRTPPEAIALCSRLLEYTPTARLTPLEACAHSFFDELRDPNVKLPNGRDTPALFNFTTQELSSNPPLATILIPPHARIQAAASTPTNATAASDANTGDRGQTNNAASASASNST
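Assay system: GST-tagged human GSK3beta kinase, cell-free; Input: 1.6 ng GSK3beta; Medium: Tris/MgCl2 kinase buffer; Timing: 60 min enzyme reaction, room temperature; Signal: ADP-Glo luminescence quantifying ADP generated by kinase; Evaluation: score relative to plate controls; Benchmarks: DMSO neutral wells and GW8510 at 20 µM as positive.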
GSK3 alpha inh – inhibitors of human GSK-3 alpha kinase; actives 0.1% (n = 320,000); ADP-Glo luminescence, 60 min; inhibition, % at 10 µM; P49840;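 active = more than half of replicates show inhibition above 20%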;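 note: GST-tagged GSK-3 alpha with peptide substrate and 25 µM ATP; 0% = DMSO neutral wells and 100% = GW8510 positive control wells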
Dyrk1A artifact – counter-screen for Dyrk1A inhibitors: ADP-Glo luciferase artifacts | shares compounds with Dyrk1A ADPGlo | ADP-Glo luciferase artifact assay, no Dyrk1A, luminescence | AC50, µM (series often up to 12 µM), without a hit: at the top dose activity change, negative = inhibition | 1,300 tested, under 10 active;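 active = fitted half-maximal dose AC50 no more than ten times the top valid tested dose, with luminescence dropping as dose rises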
* marks the source's active call; other numbers are inactive results. This is one part of a sample in which hits are shown more often than they occur.

How did Nc1[nH]nc2nc(-c3ccccc3)[nH]c(=O)c12 do in these assays?
Dyrk1A ADPGlo: -4; STK33 inh: 2; GSK3B inh: 3; GSK3 alpha inh: 9

Results for CC1Cc2ccccc2N1c1ncnc2nc[nH]c12 (configuration not stated) ?
Dyrk1A ADPGlo: 72*; STK33 inh: 14; GSK3B inh: 1; GSK3 alpha inh: 47; Dyrk1A artifact: 8%

What do the screens show for `CCCN=C(C)C1=C(O)c2ccccc2C1=O`?
Dyrk1A ADPGlo: -19; STK33 inh: 1; GSK3B inh: -3; GSK3 alpha inh: 1

How did COc1cc(/C=N/Nc2ccc(C(F)(F)F)cn2)cc(OC)c1O do in these assays?
Dyrk1A ADPGlo: 8; GSK3B inh: -25

Results for O=C(CN1C(=O)NC(c2ccccc2)(c2ccccc2)C1=O)NCc1ccc(F)cc1 ?
Dyrk1A ADPGlo: -4; STK33 inh: -1; GSK3 alpha inh: -5

What do the screens show for `CN=C1S/C(=C\c2ccc(O)c(Br)c2)C(=O)N1C`?
Dyrk1A ADPGlo: 91*; STK33 inh: 10; GSK3B inh: -2; GSK3 alpha inh: 21; Dyrk1A artifact: 4%

How did CCOc1cc(/C=N/NC(=O)c2ccc3c(c2)OCCO3)cc(Br)c1O do in these assays?
Dyrk1A ADPGlo: 7; STK33 inh: 0; GSK3B inh: -1; GSK3 alpha inh: -5

How did Cc1nc(C)c(C(=O)Nc2cccc(F)c2)s1 do in these assays?
Dyrk1A ADPGlo: 16; STK33 inh: -1; GSK3B inh: 0; GSK3 alpha inh: -2

What do the screens show for `CCc1ccc(N2C(=O)CC(NNc3nc4ccccc4s3)C2=O)cc1` (configuration not stated)?
STK33 inh: 0; GSK3B inh: -2; GSK3 alpha inh: 2

Results for Cc1cccc(Cl)c1OCCCCn1ccnc1 ?
Dyrk1A ADPGlo: 56*; STK33 inh: 3; GSK3B inh: 1; GSK3 alpha inh: 5; Dyrk1A artifact: 11%

Results for c1nc2sc3c(c2c2nnnn12)CCCC3 ?
Dyrk1A ADPGlo: 50*; STK33 inh: 3; GSK3B inh: 1; GSK3 alpha inh: 12; Dyrk1A artifact: 8%

What do the screens show for `CCN1CCN(Cc2ccc(NC(=O)c3ccc(C)c(/C=C/c4cnc(Nc5cc(N6CCNCC6)nc(C)n5)cn4)c3)cc2C(F)(F)F)CC1`?
Dyrk1A ADPGlo: 52*; STK33 inh: 15; GSK3B inh: -31; GSK3 alpha inh: 24; Dyrk1A artifact: 8%

Results for Nc1nc2ccc([N+](=O)[O-])cc2[nH]1 ?
Dyrk1A ADPGlo: 55*; STK33 inh: 10; GSK3B inh: -1; GSK3 alpha inh: -1; Dyrk1A artifact: 7%

How did COc1cc(/C=N/N2C(=O)CSC2=S)ccc1O do in these assays?
Dyrk1A ADPGlo: 52*; STK33 inh: 1; GSK3B inh: -5; GSK3 alpha inh: 8; Dyrk1A artifact: 10%

How did CCc1nc(Nc2ccncc2)c2oc3ccccc3c2n1 do in these assays?
Dyrk1A ADPGlo: 13; STK33 inh: 1; GSK3B inh: 2; GSK3 alpha inh: 0

How did C=C1SC(Nc2c(C)cc(C)cc2C)=NC12CCCCC2 do in these assays?
Dyrk1A ADPGlo: -6; STK33 inh: 0; GSK3B inh: 4; GSK3 alpha inh: 0

Results for CN(C)/C=C/C(=O)c1ccc(Cl)c([N+](=O)[O-])c1 ?
Dyrk1A ADPGlo: 5; STK33 inh: -2; GSK3B inh: 1; GSK3 alpha inh: -2

What do the screens show for `CC(C)(Cc1ccccc1)/[N+]([O-])=C\c1ccc(C(F)(F)F)cc1`?
Dyrk1A ADPGlo: -4; STK33 inh: 0; GSK3B inh: 2; GSK3 alpha inh: -2

What do the screens show for `CCCc1nc2c(=O)n(C)c(=O)nc-2n(C)n1`?
Dyrk1A ADPGlo: 65*; Dyrk1A artifact: 6%

How did O=C(Nc1ccccc1N1CCOCC1)c1ccc(N2CCOCC2)c([N+](=O)[O-])c1 do in these assays?
Dyrk1A ADPGlo: -2; STK33 inh: -1; GSK3B inh: 5; GSK3 alpha inh: -2

Results for O=C1NC(=S)SC1=Cc1ccc(F)cc1 ?
Dyrk1A ADPGlo: 84*; Dyrk1A artifact: 11%

What do the screens show for `Nc1cccnc1Oc1ccccc1F`?
Dyrk1A ADPGlo: -1; STK33 inh: -2; GSK3B inh: -1; GSK3 alpha inh: -1
